Reference: ChEMBL document CHEMBL3407400, “Design, synthesis and biological evaluations of chirally pure 1,2,3,4-tertrahydroisoquinoline analogs as anti-cancer agents” (Eur J Med Chem, 2015)
pIC50: −log10 of the molar value. One block for each compound: values may come before it. Calls of active or inactive are those of the source. No cut-off for these calls is given here.

Columns and labels:
DU-145 [1] = assay: Anticancer activity against human DU145 cells after 48 hrs by MTT assay; format: functional, cell-based; details: DU-145, 48 h
Procedure, shortened: (§1)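 Cell lines held in DMEM or MEM with 10% FBS and antibiotic-antimycotic at 37 °C, 5% CO2. Cells seeded at 1 × 10⁴ per well in DMEM with 10% FBS and left 24 h. Compounds diluted in medium and added alongside vehicle control for 48 h. MTT (5 mg/mL) added for 4 h, formazan dissolved in DMSO, absorbance read at 570 nm.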

A549 = assay: Anticancer activity against human A549 cells after 48 hrs by MTT assay; format: functional, cell-based; details: A549, 48 h; procedure, shortened: as §1
MCF7 = assay: Anticancer activity against human MCF7 cells after 48 hrs by MTT assay; format: functional, cell-based; details: MCF7, 48 h; procedure, shortened: as §1
HepG2 = assay: Anticancer activity against human HepG2 cells after 48 hrs by MTT assay; format: functional, cell-based; details: HepG2, 48 h; procedure, shortened: as §1
HeLa = assay: Anticancer activity against human HeLa cells after 48 hrs by MTT assay; format: functional, cell-based; procedure, shortened: as §1
DU-145 [2] = assay: Cell cycle arrest in human DU145 cells assessed as G2/M phase at 1 uM after 48 hrs by propidium iodide based flow cytometry (reference value: 6.75 %); format: functional
DU-145 [3] = assay: Cell cycle arrest in human DU145 cells assessed as G0/G1 phase at 1 uM after 48 hrs by propidium iodide based flow cytometry (reference value: 79.15 %); format: functional
DU-145 [4] = assay: Cell cycle arrest in human DU145 cells assessed as S phase at 1 uM after 48 hrs by propidium iodide based flow cytometry (reference value: 1.65 %); format: functional
DU-145 [5] = assay: Disruption of microtubule network in human DU145 cells at 50 uM after 48 hrs by immunohistochemistry analysis; format: cell-based
DU-145 [6] = assay: Cell cycle arrest in human DU145 cells assessed as subG1 phase at 1 uM after 48 hrs by propidium iodide based flow cytometry (reference value: 9.36 %); format: functional
DU-145 [7] = assay: Induction of apoptosis in human DU145 cells assessed as viable cells at 0.5 uM after 48 hrs by annexin V FITC/PI dual staining assay (reference value: 96.45 %); format: functional; details: DU-145, 48 h, read-out: Activity
DU-145 [8] = assay: Induction of apoptosis in human DU145 cells assessed as necrotic cells at 0.5 uM after 48 hrs by annexin V FITC/PI dual staining assay (reference value: 0.31 %); format: functional
DU-145 [9] = assay: Cell cycle arrest in human DU145 cells assessed as G0/G1 phase at 0.5 uM after 48 hrs by propidium iodide based flow cytometry (reference value: 79.15 %); format: functional
DU-145 [10] = assay: Induction of apoptosis in human DU145 cells assessed as viable cells at 1 uM after 48 hrs by annexin V FITC/PI dual staining assay (reference value: 96.45 %); format: functional; details: DU-145, 48 h, read-out: Activity
DU-145 [11] = assay: Cell cycle arrest in human DU145 cells assessed as subG1 phase at 0.5 uM after 48 hrs by propidium iodide based flow cytometry (reference value: 9.36 %); format: functional
DU-145 [12] = assay: Induction of apoptosis in human DU145 cells assessed as early apoptotic cells at 0.5 uM after 48 hrs by annexin V FITC/PI dual staining assay (reference value: 0.77 %); format: functional
DU-145 [13] = assay: Induction of apoptosis in human DU145 cells assessed as down regulation of Bcl2 at 0.5 uM after 48 hrs by Western blot analysis relative to control; format: functional, cell-based
DU-145 [14] = assay: Cell cycle arrest in human DU145 cells assessed as G2/M phase at 0.5 uM after 48 hrs by propidium iodide based flow cytometry (reference value: 6.75 %); format: functional
DU-145 [15] = assay: Induction of apoptosis in human DU145 cells assessed as DNA fragmentation at 0.5 uM after 48 hrs by agarose gel electrophoresis; format: functional, cell-based
Procedure, shortened: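 DU-145 cells (1 × 10⁶) seeded, then treated 24 h later for 48 h. Lysate cleared, then digested with SDS/RNase A (2 h, 56 °C) and proteinase K (2 h, 37 °C). DNA precipitated with ammonium acetate and ice-cold ethanol, dissolved in TE. Laddering resolved on 2% agarose.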

DU-145 [16] = assay: Induction of apoptosis in human DU145 cells assessed as necrotic cells at 1 uM after 48 hrs by annexin V FITC/PI dual staining assay (reference value: 0.31 %); format: functional
DU-145 [17] = assay: Induction of apoptosis in human DU145 cells assessed as early apoptotic cells at 1 uM after 48 hrs by annexin V FITC/PI dual staining assay (reference value: 0.77 %); format: functional
DU-145 [18] = assay: Cell cycle arrest in human DU145 cells assessed as S phase at 0.5 uM after 48 hrs by propidium iodide based flow cytometry (reference value: 1.65 %); format: functional
DU-145 [19] = assay: Induction of apoptosis in human DU145 cells assessed as up regulation of Bax at 0.5 uM after 48 hrs by Western blot analysis relative to control; format: functional, cell-based
DU-145 [20] = assay: Induction of apoptosis in human DU145 cells assessed as activation of caspase 3 at 0.5 to 1 uM after 48 hrs by fluorometric assay relative to control; format: functional
Procedure, shortened: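 DU-145 cells treated for 48 h. Fluorometric caspase-3 kit used: […] substrate added to cell lysate, 1 h at 37 °C. Fluorescence read at excitation 400 nm, emission 505 nm.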

DU-145 [21] = assay: Induction of apoptosis in human DU145 cells assessed as late apoptotic cells at 0.5 uM after 48 hrs by annexin V FITC/PI dual staining assay (reference value: 2.47 %); format: functional
DU-145 [22] = assay: Induction of apoptosis in human DU145 cells assessed as late apoptotic cells at 1 uM after 48 hrs by annexin V FITC/PI dual staining assay (reference value: 2.47 %); format: functional
Tubulin = assay: Inhibition of tubulin (unknown origin) polymerization by fluorescence assay; format: protein-complex assay, Homo sapiens

SMILES: O=C(/C=C/c1ccc(F)cc1)N1Cc2ccccc2[C@@H](OCc2ccccc2)[C@@H]1CO
- pIC50 (DU-145 [1]): 4.53
- pIC50 (A549): 4.49
- pIC50 (MCF7): 4.24
- pIC50 (HepG2): 4.61
- pIC50 (HeLa): 4.23

SMILES: COC(=O)Nc1nc2cc(C(=O)c3cccs3)ccc2[nH]1 [NOCODAZOLE]
- Activity (DU-145 [2]): 43.4%
- Activity (DU-145 [3]): 48.19%
- Activity (DU-145 [4]): 0.86%
- Activity (DU-145 [5]): Active
- Activity (DU-145 [6]): 4.52%

SMILES: Cc1ccc(S(=O)(=O)Nc2ccccc2C(=O)N2Cc3ccccc3[C@@H](OCc3ccccc3)[C@@H]2CO)cc1
- pIC50 (DU-145 [1]): 4.40
- pIC50 (A549): 4.43
- pIC50 (MCF7): 4.10
- pIC50 (HepG2): 4.24
- pIC50 (HeLa): 4.25

SMILES: COc1cc(/C=C/C(=O)N2Cc3ccccc3[C@@H](OCc3ccccc3)[C@@H]2CO)ccc1O
- pIC50 (DU-145 [1]): 4.38
- pIC50 (A549): 4.20
- pIC50 (MCF7): 4.43
- pIC50 (HepG2): 4.10
- pIC50 (HeLa): 4.17

Continued by rising pIC50 (DU-145 [1]), values first:

- pIC50 (DU-145 [1]): 4.89
- pIC50 (A549): 4.60
- pIC50 (MCF7): 4.40
- pIC50 (HepG2): 4.68
- pIC50 (HeLa): 4.56
SMILES: O=C(/C=C/c1ccccc1)N1Cc2ccccc2[C@@H](OCc2ccccc2)[C@@H]1CO

- pIC50 (DU-145 [1]): 5.33
- pIC50 (A549): 5.13
- pIC50 (MCF7): 4.83
- pIC50 (HepG2): 5.27
- pIC50 (HeLa): 4.68
SMILES: Cc1ccc(S(=O)(=O)N[C@@H](C)C(=O)N2Cc3ccccc3[C@@H](OCc3ccccc3)[C@@H]2CO)cc1

- pIC50 (DU-145 [1]): 5.39
- pIC50 (A549): 5.25
- pIC50 (MCF7): 4.61
- pIC50 (HepG2): 5.27
- pIC50 (HeLa): 4.57
SMILES: O=C(/C=C/c1ccc([N+](=O)[O-])cc1)N1Cc2ccccc2[C@@H](OCc2ccccc2)[C@@H]1CO

- pIC50 (DU-145 [1]): 5.68
- pIC50 (A549): 5.36
- pIC50 (MCF7): 4.72
- pIC50 (HepG2): 5.55
- pIC50 (HeLa): 4.80
SMILES: O=C(/C=C/c1cccc(O)c1)N1Cc2ccccc2[C@@H](OCc2ccccc2)[C@@H]1CO

- pIC50 (DU-145 [1]): 6.14
- pIC50 (A549): 5.90
- pIC50 (MCF7): 5.60
- pIC50 (HepG2): 6.06
- pIC50 (HeLa): 5.50
- pIC50 (Tubulin): 5.77
SMILES: Cc1ccc(S(=O)(=O)N2CC(=O)N3Cc4ccccc4[C@@H](OCc4ccccc4)[C@@H]3C2)cc1
- viability at 0.5 µM (DU-145 [7]): 90.1%
- Activity (DU-145 [8]): 0.63%
- Activity (DU-145 [9]): 67.34%
- viability at 1 µM (DU-145 [10]): 65.6%
- Activity (DU-145 [2]): 44.17%
- Activity (DU-145 [11]): 8.22%
- Activity (DU-145 [12]): 2.79%
- Activity (DU-145 [3]): 46.74%
- Activity (DU-145 [13]): Active
- Activity (DU-145 [4]): 0.9%
- Activity (DU-145 [14]): 17.68%
- Activity (DU-145 [5]): Active
- Activity (DU-145 [15]): Active
- Activity (DU-145 [16]): 4.48%
- Activity (DU-145 [17]): 4.15%
- Activity (DU-145 [6]): 5.02%
- Activity (DU-145 [18]): 2.64%
- Activity (DU-145 [19]): Active
- fold change (FC) (DU-145 [20]): 3
- Activity (DU-145 [21]): 6.47%
- Activity (DU-145 [22]): 25.79%
